Calls of active or inactive are those of the source.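 How the source made its calls: active means change in binding activity of 20% or more in either direction; inactive means change in binding activity under 20%.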

The test system of this test is HepG2 proliferation, sulforhodamine B absorbance, 7-10 days. Nature of the test: HepG2 cell proliferation modulation, late-stage follow-up, counter-screen for AHR activator project, absorbance (AID 602173). The conditions noted are these: at 10 µM. A digest of the protocol: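 Material: Human hepatoma HepG2 cells, estrogen receptor-negative | Amount: 2,000 cells per well | Doses: One dose, 10 µM compound | Times: 24 h pre-culture, 37 °C exposure | Measured by: SRB absorbance at 490 nm, 650 nm corrected | Read-out: Stained cell mass as percent of DMSO-treated wells, negative for inhibition | Control set: DMSO-treated wells as vehicle reference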
A general note: The purpose of a counterscreen is to sort out artefacts and off-target activity.
As for `Cc1ccc(-c2cc(-c3cccs3)[nH]n2)c(O)c1`, the proliferation change, negative = inhibition is -97.5%.
Consider `Cn1c(C(=O)N2CCC(C(N)=O)CC2)cc2cc(Cl)ccc21`, for which the proliferation change, negative = inhibition is 3.8% (inactive).
Turning to `Cc1nc(N)nc(Nc2ccc(Cl)cc2)c1Br`, the proliferation change, negative = inhibition is -19.5% (inactive).
As to `CCOC(=O)Cc1cc(-c2ccc(O)cc2)nc2ccc3ccccc3c12`, the proliferation change, negative = inhibition is -29%.
For `Cc1c(-c2ccn[nH]2)cc(NC(=O)c2ccc(Cl)cc2)c(=O)n1N`, the proliferation change, negative = inhibition is -6% (inactive).
Turning to `CCOc1ccc(-c2cc(C)n3nc(C(N)=O)cc3n2)cc1`, the proliferation change, negative = inhibition was 11.8% (inactive).
As for `COc1ccccc1NC(=O)c1ccc(C(=O)Nc2ccccc2OC)nc1`, the proliferation change, negative = inhibition is -49.8%.
As to `COc1ccc(NC(=O)c2cccc3c(Br)cccc23)cc1`, the proliferation change, negative = inhibition is -38.5%.
As for `Cc1csc(SCC(=O)Nc2ccc(Cl)cn2)n1`, the proliferation change, negative = inhibition is 12.2% (inactive).
`Cc1nnc(N2C(=O)c3cccc4c([N+](=O)[O-])ccc(c34)C2=O)s1`: the proliferation change, negative = inhibition is -12.8% (inactive).

The record behind these values is PubChem BioAssay AID602173 (The Scripps Research Institute Molecular Screening Center, 2012).
